Experimental findings from ChEMBL document CHEMBL2331528, “Design and synthesis of bicyclic pyrazinone and pyrimidinone amides as potent TF-FVIIa inhibitors” (Bioorg Med Chem Lett, 2013) are described below.

The target in data set [1] is Coagulation factor X (Homo sapiens, UniProt P00742). Put plainly: Inhibition of factor-10a (unknown origin) by chromogenic substrate assay. The method in brief:
(§1)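 Ki from chromogenic substrate assays at 25 °C; n = 2.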

Data set [2] has as its target Prothrombin (Homo sapiens, UniProt P00734). Put plainly: Inhibition of thrombin (unknown origin) by chromogenic substrate assay. The method in brief: as §1
In data set [3] the target is Coagulation factor VII/tissue factor (Homo sapiens, UniProt P08709). Put plainly: Inhibition of tissue factor-factor 7a (unknown origin) interaction by chromogenic substrate assay. The data set is classed as protein-complex assay. In outline: as §1
For data set [4], the species on record is Homo sapiens. Put plainly: Selectivity ratio of Ki for factor-9a (unknown origin) to Ki for tissue factor-factor 7a (unknown origin) interaction.
The species named for data set [5] is Homo sapiens. Put plainly: Selectivity ratio of Ki for factor-10a (unknown origin) to Ki for tissue factor-factor 7a (unknown origin) interaction.
Data set [6] relates to Plasma. Put plainly: Anticoagulant activity in factor 7 deficient human plasma assessed as concentration required to prothrombin time. The data set is classed as functional.
The subject of data set [7] is Plasma. Put plainly: Fraction unbound in human plasma. Format: ADME, cell-free.
Data set [8] is filed under the species Homo sapiens. Put plainly: Selectivity ratio of Ki for factor-11a (unknown origin) to Ki for tissue factor-factor 7a (unknown origin) interaction.
Data set [9] is filed under the species Homo sapiens. Put plainly: Selectivity ratio of Ki for trypsin (unknown origin) to Ki for tissue factor-factor 7a (unknown origin) interaction.
The species named for data set [10] is Homo sapiens. Put plainly: Selectivity ratio of Ki for thrombin (unknown origin) to Ki for tissue factor-factor 7a (unknown origin) interaction.
The species named for data set [11] is Homo sapiens. Put plainly: Selectivity ratio of Ki for plasma kallikrein (unknown origin) to Ki for tissue factor-factor 7a (unknown origin) interaction.

Bounds are passed on as bounds.

Coagulation factor VII/tissue factor, sequence (P08709 61-212 limits assumed): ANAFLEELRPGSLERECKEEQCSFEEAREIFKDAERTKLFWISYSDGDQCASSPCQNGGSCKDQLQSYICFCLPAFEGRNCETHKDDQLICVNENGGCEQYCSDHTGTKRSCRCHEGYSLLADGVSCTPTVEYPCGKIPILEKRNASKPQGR
Coagulation factor VII/tissue factor, sequence (P08709 213-466 limits assumed): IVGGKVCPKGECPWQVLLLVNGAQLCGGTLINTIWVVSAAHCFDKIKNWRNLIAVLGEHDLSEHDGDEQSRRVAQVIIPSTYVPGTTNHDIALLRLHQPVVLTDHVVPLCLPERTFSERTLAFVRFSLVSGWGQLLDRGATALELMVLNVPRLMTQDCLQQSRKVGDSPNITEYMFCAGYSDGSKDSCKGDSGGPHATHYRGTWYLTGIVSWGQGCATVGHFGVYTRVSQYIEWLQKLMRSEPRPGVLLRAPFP
Coagulation factor VII/tissue factor, sequence (P13726 33-295 partner limits assumed): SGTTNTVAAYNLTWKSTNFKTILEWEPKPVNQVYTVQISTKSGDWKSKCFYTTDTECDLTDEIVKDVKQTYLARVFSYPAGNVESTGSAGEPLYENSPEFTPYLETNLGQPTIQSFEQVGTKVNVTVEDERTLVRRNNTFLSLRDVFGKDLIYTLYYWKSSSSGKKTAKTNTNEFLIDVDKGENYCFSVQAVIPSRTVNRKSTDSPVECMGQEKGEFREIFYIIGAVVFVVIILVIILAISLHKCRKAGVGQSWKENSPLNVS
Coagulation factor X, sequence (P00742 41-179 limits assumed): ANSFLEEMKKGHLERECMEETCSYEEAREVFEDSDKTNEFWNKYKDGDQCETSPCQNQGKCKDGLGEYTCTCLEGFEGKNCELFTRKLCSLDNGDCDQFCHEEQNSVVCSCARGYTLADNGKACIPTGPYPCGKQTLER
Coagulation factor X, sequence (P00742 235-488 limits assumed): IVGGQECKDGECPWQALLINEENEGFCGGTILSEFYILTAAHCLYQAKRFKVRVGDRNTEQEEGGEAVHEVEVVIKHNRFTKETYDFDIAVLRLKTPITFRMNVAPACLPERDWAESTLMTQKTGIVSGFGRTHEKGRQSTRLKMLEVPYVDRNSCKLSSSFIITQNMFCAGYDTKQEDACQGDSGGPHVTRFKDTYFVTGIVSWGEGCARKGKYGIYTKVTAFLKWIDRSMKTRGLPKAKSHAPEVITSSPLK

What is called Ki is the dissociation constant of the complex between target and ligand, obtained from inhibition or displacement. `CCCNc1cnc2n(c1=O)[C@H](C(=O)NCc1ccc(C(=N)N)cc1)CC2(C)C`: the Ki was > 15000 nM in [1], 1800 nM in [2] and 290 nM in data set [3].

For the compound `CC(Nc1nc(Cl)c2n(c1=O)[C@H](C(=O)NCc1ccc(C(=N)N)cc1)CC2(C)C)C(C)(C)C` (stereo partly specified), the Ki in data set [3] stood at 84 nM.

As to `N=C(N)c1ccc(CNC(=O)[C@@H]2CCc3c(Cl)nc(NC4CCC4)c(=O)n32)cc1`, the values for the Ki in [1], in data set [2] and in data set [3] were > 15000 nM, 35 nM and 30 nM, respectively.

`C=CC[C@]1(C)C[C@@H](C(=O)NCc2ccc(C(=N)N)cc2)n2c1c(Cl)nc(NC1CCC1)c2=O`: the Ki in [1] was 650 nM; in data set [2], 220 nM; in data set [3], 5.8 nM.

Regarding `CC1(C)C[C@@H](C(=O)NCc2ccc(C(=N)N)cc2)n2c1c(Cl)nc(NC1CC1)c2=O`, the Ki in data set [1] is > 15000 nM; in data set [2], 360 nM; in [3] it was 37 nM.

As for `CC1(C)C[C@@H](C(=O)NCc2ccc(C(=N)N)cc2)n2c1c(Cl)nc(NC1CCC1)c2=O`, the Ki in data set [1] was > 15000 nM; in data set [2], 200 nM; in [3] it was 23 nM.

Take `CCCNc1cnc2n(c1=O)[C@H](C(=O)NCc1ccc(C(=N)N)cc1)C[C@@]2(C)CC`: the Ki in data set [1] was > 15000 nM; in [2] it was 2100 nM; in [3], 150 nM.

Take `CCC[C@]1(C)C[C@@H](C(=O)NCc2ccc(C(=N)N)cc2)n2c1c(Cl)nc(NC1CCC1)c2=O`: the values for the Ki in [1], in [2] and in data set [3] were 1000 nM, 36 nM and 23 nM, respectively.

On to `CCC1(CC)C[C@@H](C(=O)NCc2ccc3c(N)noc3c2)n2c1c(Cl)nc(NC1CCC1)c2=O`, for which the inhibitory constant (Ki) in data set [3] stood at 1900 nM.

In the case of `COCC(C)Nc1nc(Cl)c2n(c1=O)[C@H](C(=O)NCc1ccc(C(=N)N)cc1)CC2(C)C` (stereo partly specified), in data set [3], the Ki turned out to be 130 nM.

Turning to `CCC1(CC)C[C@@H](C(=O)NCc2ccc(C(=N)N)cc2)n2c1c(Cl)nc(NC1CCC1)c2=O`, the Ki amounted to 3300 nM in [1], 210 nM in data set [2] and 7.3 nM in [3]. Also, the Ratio Ki was > 160 in data set [4]; > 160 in [5]; > 160 in data set [8]; < 3 in data set [9]; 30 in data set [10]; < 3 in [11]. For the same compound, in data set [6], the Activity was 5.6 µM. In addition, in data set [7], the “Cp(f)” value is 6.8%.

For the compound `CNc1nc(Cl)c2n(c1=O)[C@H](C(=O)NCc1ccc(C(=N)N)cc1)CC2(C)C`, the results for the Ki in data set [1], in [2] and in [3] were > 15000 nM, 230 nM and 24 nM, respectively.

On to `CC1(C)C[C@@H](C(=O)NCc2ccc(C(=N)N)cc2)n2c1c(Cl)nc(NC1CCCC1)c2=O`, for which the Ki is > 15000 nM in [1], 160 nM in [2] and 60 nM in data set [3].

`C[C@@]1(CO)C[C@@H](C(=O)NCc2ccc(C(=N)N)cc2)n2c1c(Cl)nc(NC1CCC1)c2=O`: the Ki in data set [1] was > 15000 nM; in data set [2], > 15000 nM; in [3], 72 nM.

Regarding `CCCNc1cnc2n(c1=O)[C@H](C(=O)NCc1ccc(C(=N)N)cc1)CC2(CC)CC`, the Ki in [1] is 12000 nM; in data set [2], 5200 nM; in [3], 75 nM.

In the case of `CC(C)CNc1nc(Cl)c2n(c1=O)[C@H](C(=O)NCc1ccc(C(=N)N)cc1)CC2(C)C`, the Ki in [1] is > 15000 nM; in [2], 220 nM; in [3] it was 43 nM.

In turn, `CCC1(CC)C[C@@H](C(=O)NCc2ccc3c(N)nccc3c2)n2c1c(Cl)nc(NC1CCC1)c2=O` gave a Ki in data set [3] of 360 nM.

Turning to `CNC(=O)[C@]1(C)C[C@@H](C(=O)NCc2ccc(C(=N)N)cc2)n2c1c(Cl)nc(NC1CCC1)c2=O`, the inhibitory constant (Ki) in data set [1] is 1100 nM; in data set [2], > 15000 nM; in data set [3], 2100 nM.

`CCNc1nc(Cl)c2n(c1=O)[C@H](C(=O)NCc1ccc(C(=N)N)cc1)CC2(C)C`: the figures for the Ki in [1], in [2] and in data set [3] were > 15000 nM, 260 nM and 19 nM, respectively.

Consider `N=C(N)c1ccc(CNC(=O)[C@@H]2CC3(CCCC3)c3c(Cl)nc(NC4CCC4)c(=O)n32)cc1`, for which the figures for the inhibitory constant (Ki) in data set [1], in data set [2] and in data set [3] were > 15000 nM, 78 nM and 99 nM, respectively.

In the case of `CC(C)(C)OC(=O)CNc1nc(Cl)c2n(c1=O)[C@H](C(=O)NCc1ccc(C(=N)N)cc1)CC2(C)C`, the Ki in data set [2] turned out to be 32 nM; in [3] it was 132 nM.

As to `CCCNc1cnc2n(c1=O)[C@H](C(=O)NCc1ccc(C(=N)N)cc1)CC2`, the Ki in [1] is > 15000 nM; in [2] it was 150 nM; in [3] it was 186 nM.

Consider `CCC[C@@]1(C)C[C@@H](C(=O)NCc2ccc(C(=N)N)cc2)n2c1c(Cl)nc(NC1CCC1)c2=O`, for which the values for the Ki in data set [1], in data set [2] and in [3] were 2200 nM, 110 nM and 21 nM, respectively.

As to `CC1(C)C[C@@H](C(=O)NCc2ccc(C(=N)N)cc2)n2c1c(Cl)nc(NCC1CCCCC1)c2=O`, the Ki is > 15000 nM in [1], 220 nM in [2] and 76 nM in data set [3].

Take `CC(C)(C)Nc1nc(Cl)c2n(c1=O)[C@H](C(=O)NCc1ccc(C(=N)N)cc1)CC2(C)C`: the results for the Ki in data set [1], in data set [2] and in data set [3] were 2800 nM, 220 nM and 68 nM, respectively.

Regarding `CCCC1(CCC)C[C@@H](C(=O)NCc2ccc(C(=N)N)cc2)n2c1c(Cl)nc(NC1CCC1)c2=O`, the Ki was 550 nM in [1], 170 nM in data set [2] and 28 nM in data set [3].

Take `C[C@@]1(C(=O)NCc2ccccc2)C[C@@H](C(=O)NCc2ccc(C(=N)N)cc2)n2c1c(Cl)nc(NC1CCC1)c2=O`: the inhibition constant (Ki) is 3700 nM in [1], > 15000 nM in data set [2] and 560 nM in data set [3].

In the case of `CC(C)Nc1nc(Cl)c2n(c1=O)[C@H](C(=O)NCc1ccc(C(=N)N)cc1)CC2(C)C`, the Ki in data set [1] is > 15000 nM; in data set [2] it was 130 nM; in [3], 17 nM.

With `CCC1(CC)C[C@@H](C(=O)NCc2ccc(CN)cc2)n2c1c(Cl)nc(NC1CCC1)c2=O`, the Ki in data set [3] turned out to be 300 nM.

For `CC1(C)C[C@@H](C(=O)NCc2ccc(C(=N)N)cc2)n2c1c(Cl)nc(NC1(CO)CCCC1)c2=O`, the results for the Ki in data set [1], in data set [2] and in data set [3] were > 15000 nM, 380 nM and 70 nM, respectively.

In turn, `Cc1ccc(CNc2nc(Cl)c3n(c2=O)[C@H](C(=O)NCc2ccc(C(=N)N)cc2)CC3(C)C)o1` gave a Ki in data set [3] of 190 nM.

Turning to `CCCNc1cnc2n(c1=O)[C@H](C(=O)NCc1ccc(C(=N)N)cc1)CC2(CCC)CCC`, the Ki in data set [1] came to 3600 nM; in data set [2], 1200 nM; in [3], 620 nM.
